Reference: PMC4403237 (European journal of medicinal chemistry, 2014)
pIC50: −log10 of the molar value.

How the values were obtained:
[1] = test system: HL-60 human leukemia cell line; test: MTT cell viability assay, HL-60; assay type: cell-based; conditions: HL-60, 48 h, read-out: IC50 HL-60
In short: (§1)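 Logarithmically growing cells were used: HL-60 and NCI-H460 in RPMI-1640 with 10% FBS and L-glutamine; Hep3B in DMEM/F12 with 10% FBS; Detroit 551 in DMEM with 10% FBS and L-glutamine. Cells were exposed to a range of test compound concentrations or DMSO vehicle for 48 h at 37 °C, then incubated with MTT (1 mg/mL in PBS) for 2 h. Absorbance was read at 570 nm, corrected at 630 nm.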

[2] = test system: Hep3B human hepatoma cell line; test: MTT cell viability assay, Hep3B; assay type: cell-based; conditions: 48 h, read-out: IC50 Hep3B
In short: as §1

[3] = test system: NCI-H460 non-small cell lung cancer cell line; test: MTT cell viability assay, NCI-H460; assay type: cell-based; conditions: Homo sapiens, NCI-H460, 48 h, read-out: IC50 NCI-H460
In short: as §1

[4] = test system: Detroit 551 human skin fibroblast cell line; test: MTT cell viability assay, Detroit 551; assay type: cell-based; conditions: Detroit 551, 48 h, read-out: IC50 Detroit551
In short: as §1

[5] = test system: NCI-60 human cancer cell line panel; test: NCI-60 human cancer cell line panel screen; assay type: cell-based; conditions: NCI-60 panel mean
[6] = test system: K562 leukemia; test: NCI-60 screen, K562; assay type: cell-based, human
[7] = test system: SR leukemia; test: NCI-60 screen, SR; assay type: cell-based, human
[8] = test system: NCI-H522 non-small cell lung cancer; test: NCI-60 screen, NCI-H522; assay type: cell-based, human; conditions: NCI-522 non-small cell lung cancer
[9] = test system: SW-620 colon cancer; test: NCI-60 screen, SW-620; assay type: cell-based, human
[10] = test system: M14 melanoma; test: NCI-60 screen, M14; assay type: cell-based, human
[11] = test system: MDA-MB-435 melanoma; test: NCI-60 screen, MDA-MB-435; assay type: cell-based, human
[12] = test system: Hep3B cells; test: Cell cycle distribution by flow cytometry in Hep3B cells; assay type: cell-based, human; conditions: 24 h
In short: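 Hep3B cells were treated for 24 h with DMSO vehicle, test compound at 0.1, 0.3, 1 or 3 μM, or 1 μM reference antimitotics (vinblastine, colchicine, paclitaxel). Cells were stained with propidium iodide and analysed by flow cytometry. Data are mean ± SEM of three independent experiments.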

[13] = test system: Hep3B cells; test: Western blot of caspase and PARP cleavage in Hep3B cells; assay type: cell-based, human; conditions: 48 h treatment
[14] = test system: Hep3B cells; test: In vivo; assay type: cell-based, human; conditions: 1 μM, 24 h
In short: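 Hep3B cells were treated for 24 h with DMSO vehicle, 1 μM test compound, or 1 μM reference antimitotics. Cells were washed in ice-cold PBS and lysed 5 min at 37 °C in hypotonic buffer (20 mM Tris-HCl pH 6.8, MgCl2, EGTA, 0.5% IGEPAL, protease inhibitors), then spun 15,000 ×g for 10 min at 25 °C. Supernatant (soluble) and sonicated pellet (polymerized) fractions were western-blotted for α-tubulin, β-tubulin and β-actin.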

[15] = test system: Hep3B xenograft; test: Hep3B xenograft nude mice model; assay type: in vivo, Balb/c nude mice
In short: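 Male Balb/c nude mice (4–6 weeks, 18–20 g, SPF) received 2 × 10^6 Hep3B cells s.c. in the right flank. At tumor volume >100 mm3 (day 0), mice were grouped (n = 8). The water-soluble phosphate prodrug was given i.v. at 10, 20 or 40 mg/kg, five days/week for 3 weeks; doxorubicin i.v. served as reference. Tumor size (length × width² × 0.5) and body weight were recorded every 7 days to day 21; T/C was calculated.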

Structure (SMILES)	pIC50 [1]	pIC50 [2]	pIC50 [3]	pIC50 [4]	also measured
COc1cccc(-c2cc(=O)c3c(C)ccnc3[nH]2)c1 [6a, 2-(3-Methoxyphenyl)-5-methyl-1,8-naphthyridin-4(1H)-one]	7.52	6.89	6.74	< 5.30	–
COc1cccc(-c2cc(=O)c3cc(C)cnc3[nH]2)c1 [6b, 2-(3-Methoxyphenyl)-6-methyl-1,8-naphthyridin-4(1H)-one]	7.22	6.92	6.85	< 5.60	–
COc1cccc(-c2cc(=O)c3c(C)cc(C)nc3[nH]2)c1 [6c, 2-(3-Methoxyphenyl)-5,7-dimethyl-1,8-naphthyridin-4(1H)-one]	6.48	6.14	6.12	< 4.30	–
COc1cccc(-c2cc(=O)c3cc(Cl)cnc3[nH]2)c1 [6d, 6-Chloro-2-(3-methoxyphenyl)-1,8-naphthyridin-4(1H)-one]	7.52	7.00	7.00	< 4.30	–
COc1cccc(-c2cc(=O)c3cc(F)cnc3[nH]2)c1 [6e, 6-Fluoro-2-(3-methoxyphenyl)-1,8-naphthyridin-4(1H)-one]	7.15	6.70	6.62	< 5.30	–
COc1cnc2[nH]c(-c3cccc(F)c3)cc(=O)c2c1 [6g, 2-(3-Fluorophenyl)-6-methoxy-1,8-naphthyridin-4(1H)-one]	7.70	7.70	7.30	< 5.00	–
COc1cnc2[nH]c(-c3cccc4ccccc34)cc(=O)c2c1 [6h, 6-Methoxy-2-(naphthalen-1-yl)-1,8-naphthyridin-4(1H)-one]	7.40	7.30	6.07	< 4.60	–
COc1cnc2[nH]c(-c3csc4ccccc34)cc(=O)c2c1 [6i, 2-(Benzo[b]thiophen-3-yl)-6-methoxy-1,8-naphthyridin-4(1H)-one]	7.40	7.05	6.80	< 5.00	–
Cc1ccnc2[nH]c(-c3cccc(O)c3)cc(=O)c12 [7a, 2-(3-Hydroxyphenyl)-5-methyl-1,8-naphthyridin-4(1H)-one]	7.52	6.77	6.70	< 4.30	average logGI50 (MID) [5]: −6.30; logGI50 [6]: less than −7.00; logGI50 [7]: less than −7.00; logGI50 [8]: less than −7.00; logGI50 [9]: less than −7.00; logGI50 [10]: less than −7.00; logGI50 [11]: less than −7.00; cell population at G2/M phase ([12]; 0.1-3 μM): significant cell population accumulation at G2/M phase in a concentration-dependent manner; sub-G1 phase population [12]: predominant increase in sub-G1 phase; cleavage of caspases and PARP [13]: concentration-dependent increase in the cleavage of caspase-8, -9, -3, and PARP; tubulin content in cytoskeleton (polymerized) fraction [14]: decreased both α-tubulin and β-tubulin contents in the cytoskeleton fraction
Cc1cnc2[nH]c(-c3cccc(O)c3)cc(=O)c2c1 [7b, 2-(3-Hydroxyphenyl)-6-methyl-1,8-naphthyridin-4(1H)-one]	7.10	6.36	6.35	< 5.60	–
Cc1cc(C)c2c(=O)cc(-c3cccc(O)c3)[nH]c2n1 [7c, 2-(3-Hydroxyphenyl)-5,7-dimethyl-1,8-naphthyridin-4(1H)-one]	6.54	6.17	5.89	< 4.00	–
O=c1cc(-c2cccc(O)c2)[nH]c2ncc(Cl)cc12 [7d, 6-Chloro-2-(3-hydroxyphenyl)-1,8-naphthyridin-4(1H)-one]	6.96	6.47	6.70	< 4.00	–
O=c1cc(-c2cccc(O)c2)[nH]c2ncc(F)cc12 [7e, 6-Fluoro-2-(3-hydroxyphenyl)-1,8-naphthyridin-4(1H)-one]	6.85	6.42	6.15	< 4.00	–
O=c1cc(-c2cccc(F)c2)[nH]c2nccc(O)c12 [7f, 2-(3-Fluorophenyl)-5-hydroxy-1,8-naphthyridin-4(1H)-one]	6.09	5.74	5.61	< 4.00	–
O=c1cc(-c2cccc(F)c2)[nH]c2ncc(O)cc12 [7g, 2-(3-Fluorophenyl)-6-hydroxy-1,8-naphthyridin-4(1H)-one]	7.10	6.80	6.07	< 4.00	–
O=c1cc(-c2cccc3ccccc23)[nH]c2ncc(O)cc12 [7h, 6-Hydroxy-2-(naphthalen-1-yl)-1,8-naphthyridin-4(1H)-one]	6.32	6.34	5.87	< 4.00	–
O=c1cc(-c2csc3ccccc23)[nH]c2ncc(O)cc12 [7i, 2-(Benzo[b]thiophen-3-yl)-6-hydroxy-1,8-naphthyridin-4(1H)-one]	6.24	5.97	6.41	5.00	–
CC(=O)O[C@H]1C(=O)[C@@]2(C)[C@H]([C@H](OC(=O)c3ccccc3)[C@]3(O)C[C@H](OC(=O)[C@H](O)[C@@H](NC(=O)c4ccccc4)c4ccccc4)C(C)=C1C3(C)C)[C@]1(OC(C)=O)CO[C@@H]1C[C@@H]2O [Taxol, reference compound]	8.70	6.30	8.30	–	–
Cc1ccnc2[nH]c(-c3cccc(OP(=O)(O)O)c3)cc(=O)c12 [compound 11, 3-(5-Methyl-4-oxo-1,4-dihydro-1,8-naphthyridin-2-yl)phenyl dihydrogen phosphate]	–	–	–	–	Hep3B inhibitory activity compared with doxorubicin ([15]; i.v. 20 mg/kg): exceeded that of 5 mg/kg doxorubicin; Hep3B tumor weight ([15]; i.v. 40 mg/kg): 78.6 % of the control; body weight changes ([15]; i.v. 10, 20, 40 mg/kg, during antitumor evaluation): no significant body weight changes; inhibition of Hep3B tumor growth ([15]; i.v. 10, 20 and 40 mg/kg/day, five days per week, three weeks): dose- and time-dependent inhibition of Hep3B tumor growth
